From PubChem BioAssay
Hsp70 act: Hsp70 transcriptional activators, primary screen, cell-based, HeLa, Hsp70 promoter luciferase, luminescence, 10 µM. HeLa Hsp70 promoter luciferase reporter; scaled: vehicle 0, proteasome-inhibitor control 100%. activation, % at 10 µM. 0.04% of 200,000 active. AID 1203, 2008;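 active = activation above the mean across all tested compounds plus 3 SD, cutoff set per campaign, cut at about 5.5% in these data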;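 note: 100% = MG132 at 30 µM as the positive control and 0% = DMSO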
MDM2 E3 inh: MDM2-luciferase reporter signal enhancers, primary screen, MDM2 E3 ligase inhibitor project, cell-based, luminescence, 1536-well; E3 ubiquitin-protein ligase Mdm2 (Homo sapiens), Q00987; 0.11% of 210,000 active; cell-based MDM2 ubiquitination luciferase reporter, 2 h; 0 = plate control, 100 = twice control, blank-subtracted; signal enhancement, % at 5 µM;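 active = signal enhancement of 30% or more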;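 note: luminescence tracks abundance of the self-degrading MDM2-luciferase fusion protein; higher signal means inhibition of MDM2 E3 ligase activity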
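Assay system: stable mammalian line carrying autodegrading MDM2–luciferase fusion reporter; Input: 2000 cells in each well; Compound dosing: single-point 5 µM; Schedule: 2 h compound exposure at 37 °C; Signal: SteadyLite luciferase luminescence after 15 min room-temperature reagent incubation; Evaluation: % luminescence enhancement versus blank-corrected plate control mean; Benchmarks: plate controls and plate blanks.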
HSF1 activator: HSF-1 activators, primary screen, NIH3T3-HGL cells, MG132 stress, luminescence, single point; NIH3T3-HGL HSF-1 luciferase reporter, 8 h; 100% = twice DMSO control signal; activation, % at 9 µM; 1.7% of 300,000 active; AID 504408, 2011;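 active = mean replicate activation of at least 50% with a set share of replicates each reaching 50%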;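 note: 0% = median of the neutral control wells and 100% = twice that signal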
HSF1 inhib: HSF1 inhibitors in luciferase reporter cells, primary screen, cell-based, NIH3T3, luminescence | 0.77% of 300,000 active | NIH3T3-HGL HSE-luciferase, MG132-induced, luminescence 8 h; stronger effect = lower value | AID 2098, 2009 | activity change, negative = inhibition, % at 7.5 µM (by protocol);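 active = more than half of replicate wells show activity change below -50%, luminescence cut by over half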;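 note: luciferase reports HSF-1 transcriptional activity via heat shock element; 0% = median of DMSO wells and -100% = zero luminescence signal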
Rad51 HR inh: human RAD51 strand exchange inhibitors, primary screen, biochemical, fluorescence. DNA repair protein RAD51 homolog 1 (Homo sapiens), Q06609. hRad51 DNA strand exchange, fluorescence dequenching. inhibition, % at 10 µM. 0.085% of 200,000 active;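 active = inhibition above 40% at the single screening dose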;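 note: 0% = DMSO control wells and 100% = blanks with heterologous ssDNA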
Target sequence (Q06609 whole entry, looked up): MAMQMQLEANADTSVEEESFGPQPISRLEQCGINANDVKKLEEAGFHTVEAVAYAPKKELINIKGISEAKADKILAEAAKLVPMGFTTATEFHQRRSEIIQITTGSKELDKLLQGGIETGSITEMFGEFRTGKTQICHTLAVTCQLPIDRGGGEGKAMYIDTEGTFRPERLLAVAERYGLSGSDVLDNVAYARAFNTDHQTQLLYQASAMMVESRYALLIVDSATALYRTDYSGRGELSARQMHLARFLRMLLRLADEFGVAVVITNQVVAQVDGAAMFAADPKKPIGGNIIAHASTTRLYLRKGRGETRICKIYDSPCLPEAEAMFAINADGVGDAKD
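Assay system: Human Rad51 nucleoprotein filaments preassembled on unlabelled ssDNA | Reagent: Donor/quencher-labelled 47-bp dsDNA substrate | Doses: One concentration, 10 µM final | Times: 37 °C 15-min filament assembly, 30-min compound preincubation, 15-min exchange | Technique: Fluorescein emission 520 nm, excitation 485 nm | Benchmarks: Plate control and blank wells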
HSV augment: enhancers of HSV replication in host cells, fold increase, host cell viability. maximum fold increase. AID 1956, 2009. 0.005% of 220,000 active. HSV replication augmentation in cells; in the data active = maximum fold increase above about 1.5; tested in PC3 cells
* hit, by the source's call; i = inactive; ? = inconclusive; / = not tested or not shown. Compounds with a hit are over-represented: about 2.6% of the library has one in this group of screens.

SMILES	Hsp70 act	MDM2 E3 inh	HSF1 activator	HSF1 inhib	Rad51 HR inh	HSV augment
O=C(CS(=O)c1ccc(C(F)(F)F)cc1[N+](=O)[O-])Oc1ccc(Cl)cc1 (stereo not drawn)	1	-2	73*	65	-8	i
COc1cccc(NC(=O)C2CCN(C(=O)[C@@H]3Cc4ccccc4CN3)CC2)c1	/	/	8	1	/	/
O=C(N/N=C/c1ccccc1[N+](=O)[O-])c1cccs1	/	-6	61*	39	/	i
O=C(Nc1ccc2c(c1)CCCN2C(=O)c1cccs1)c1cccc(F)c1	/	/	60*	35	/	/
COc1ccc(NC(=O)CSc2ncc(-c3ccc(F)cc3)n2Cc2ccco2)cc1	0	/	17	5	-3	i
COc1cccc(/C=C2\CCc3ccccc3C2=O)c1	/	-62	11	13	/	i
COc1ccc(C(=O)N(Cc2ccco2)Cc2cc3cc(C)ccc3[nH]c2=O)cc1OC	0	/	13	-2	-5	i
CCN1/C(=C/C=C/c2oc3ccc(-c4ccccc4)cc3[n+]2CC)Oc2ccc(-c3ccccc3)cc21	0	-13	103*	62	i	?
O=C(c1ccc(-c2nnc(Nc3cccc(Cl)c3)c3ccccc23)cc1)N1C[C@H]2C[C@H](C1)c1cccc(=O)n1C2	0	-2	25	1	7	i
Cc1ccc(C(=O)N/N=C/c2ccc3c(c2)OCO3)o1	0	-4	12	3	/	i
O=C(O)c1ccc(Nc2nc(-c3cc4ccccc4oc3=O)cs2)cc1O	0	-3	65*	22	2	i
CCS(=O)(=O)CCSc1nc2ccccc2s1	0	-10	1	-2	2	i
CC1CN(C(=O)Nc2ccc3c(c2)OCCO3)CC(C)O1 (stereo not drawn)	0	-4	-64	-58*	11	i
Cc1cccc(N(CC(=O)NCC2CCCO2)C(=O)CNS(=O)(=O)c2ccc(Cl)cc2)c1 (stereo not drawn)	/	/	12	4	/	/
COc1ccc(N=Nc2cc(C)ccc2O)cc1	/	-69	59*	74	21	i
CC(=O)C1=C(C)NC(SCC(=O)c2ccc(Cl)cc2)=C(C#N)C1c1ccco1 (stereo not drawn)	0	-18	29	21	-6	/
O=S(=O)(N1CCCCC1)n1nnc2ccccc21	0	-10	-64	-53*	-7	i
O=C(CSc1nc2ccccc2s1)N/N=C/c1ccccc1C(=O)O	/	-20	-62	-63*	16	i
CCN(CC)CCn1c(NC(=O)c2ccc(C)cc2)nc2ccccc21	/	/	57*	14	/	/
COCCN1CCN(C(=O)C2CCC(=O)N(Cc3cccc(C(F)(F)F)c3)C2)CC1 (stereo not drawn)	/	/	-3	2	/	/
COc1ccc(COC(=O)CCc2c[nH]c3ccccc23)cc1F	/	/	-7	-5	/	/
Cc1noc(C)c1CSc1ncnc2sc3c(c12)CCC3	0	-8	-78	-73*	0	i
COc1ccc(-n2nc([N+](=O)[O-])c(=NCCCN3CCCC3=O)n2O)cc1	0	4	-5	-6	19	i
COC(=O)C(=C/C(C)=C/c1cccs1)C(=O)OC	0	-9	66*	32	20	i
CC(=O)c1ccc(NC(=O)CSc2nnc(Cn3cnc4ccccc43)o2)cc1	0	4	4	-6	7	i
SMILES	Hsp70 act	MDM2 E3 inh	HSF1 activator	HSF1 inhib	Rad51 HR inh	HSV augment
CCOc1ccc(N(C(=O)c2ccccc2Cl)C2=NC(C)(C)CS2)cc1	0	-19	51*	18	2	i
N#Cc1ccc(OCCN2CCc3ccccc3C2)cc1	/	/	85*	37	/	/
Cc1ccc(S(=O)(=O)n2ccc(=O)[nH]2)cc1	0	/	-76	-68*	-9	i
CCOC(=O)C1=C(c2ccccc2)NC(SC)=C(C#N)C1c1ccco1 (stereo not drawn)	0	-16	51*	30	-3	i
CC(=O)N1c2ccc(S(=O)(=O)N3CCC(C(=O)N4CCN(c5ccccc5F)CC4)CC3)cc2CC1C (stereo not drawn)	/	/	11	-4	/	/
CCOc1cc(/C=N/NC(=O)CN2CCCCC2)ccc1OCc1ccc(Cl)cc1	0	-12	58*	37	-5	i
CCOC(=O)/C=C(\C)Nc1cc(C)nn1-c1ccccc1	0	-5	54*	31	-2	i
Cc1cccc(C(=O)N2N=C(c3ccc(NS(C)(=O)=O)cc3)CC2c2cccs2)c1 (stereo not drawn)	/	/	49	35	/	/
CSc1cccc(NC(=O)c2sc3nc4n(c(=O)c3c2C)CCC4)c1	/	/	64*	44	/	/
Clc1ccc(SCc2cn3ccccc3n2)cc1	0	-5	78*	57	6	i
C=CCN1c2ccccc2[C@]23C[C@@H](C(=O)OC)N(C(=O)CC(C)C)C2=NC(C(=O)OC)=C(C(=O)OC)[C@H]13	/	9	-4	-1	-3	i
COc1cccc(CNc2ncc(Br)cc2Br)c1O	0	-14	138*	107	2	i
O=C(Nc1ccc(S(=O)(=O)Nc2cnc3ccccc3n2)cc1)c1cc(F)c(F)cc1Cl	/	/	3	2	/	/
Cc1cc(C(=O)COC(=O)c2ccc(Cl)c(S(N)(=O)=O)c2)c(C)n1CC1CCCO1 (stereo not drawn)	/	/	-62	-57*	/	/
CCC(=O)N1c2ccc(S(=O)(=O)CCC(=O)Nc3ccc(OC)cc3OC)cc2CC1C (stereo not drawn)	/	/	53*	20	/	/
O=C(NCCCN1CCCC1=O)c1cccc(S(=O)(=O)N2CCN(c3ccccc3)CC2)c1	/	/	1	0	/	/
CC(=O)/C=C1/C(=O)Nc2ccccc21	1	-14	187*	165	19	i
CC(NS(=O)(=O)c1ccc2c(c1)CC(C)N2C(=O)C1CC1)c1ccccc1 (stereo not drawn)	/	/	-8	2	/	/
Clc1ccc2c(N/N=C/c3ccccc3Br)ccnc2c1	0	-24	66*	27	7	i
Cc1cc(O)c(NC(=O)c2cc([N+](=O)[O-])ccc2Cl)cc1C	0	0	100*	99	19	i
Cc1cccc(OCc2nnc(SCC(=O)N(C(C)C)C(C)C)n2Cc2ccco2)c1C	0	-9	60*	37	2	i
COC(=O)c1ccc2ccccc2n1	/	/	19	5	0	i
COc1cccc(CNn2cnnc2)c1O	0	0	8	-3	-22	i
N#CC(C(=O)NC1CCCCC1)=C1CCCCCC1	0	-22	0	-6	/	i
Cc1ccc(-c2csc3ncnc(N4CCN(C(=O)c5ccccc5)CC4)c23)cc1	-1	-20	2	-7	3	i
